The text below walks through data of ChEMBL document CHEMBL4007505 (J Med Chem, 2017).

The EC50 is the concentration giving half of the maximal effect. As usually defined, the Ki is a dissociation constant, usually derived from enzyme kinetics or from competition with a known ligand.

The target of experiment [1] is T1, Sodium-dependent noradrenaline transporter (Homo sapiens, UniProt P23975). The experiment in a line: Enhancing of [3H]mazindol binding to recombinant human NET expressed in HEK293 cell membranes preincubated for 10 mins followed by radioligand addition measured after 90 mins by micro beta scintillation counting analysis.
T1 sequence (P23975 whole entry): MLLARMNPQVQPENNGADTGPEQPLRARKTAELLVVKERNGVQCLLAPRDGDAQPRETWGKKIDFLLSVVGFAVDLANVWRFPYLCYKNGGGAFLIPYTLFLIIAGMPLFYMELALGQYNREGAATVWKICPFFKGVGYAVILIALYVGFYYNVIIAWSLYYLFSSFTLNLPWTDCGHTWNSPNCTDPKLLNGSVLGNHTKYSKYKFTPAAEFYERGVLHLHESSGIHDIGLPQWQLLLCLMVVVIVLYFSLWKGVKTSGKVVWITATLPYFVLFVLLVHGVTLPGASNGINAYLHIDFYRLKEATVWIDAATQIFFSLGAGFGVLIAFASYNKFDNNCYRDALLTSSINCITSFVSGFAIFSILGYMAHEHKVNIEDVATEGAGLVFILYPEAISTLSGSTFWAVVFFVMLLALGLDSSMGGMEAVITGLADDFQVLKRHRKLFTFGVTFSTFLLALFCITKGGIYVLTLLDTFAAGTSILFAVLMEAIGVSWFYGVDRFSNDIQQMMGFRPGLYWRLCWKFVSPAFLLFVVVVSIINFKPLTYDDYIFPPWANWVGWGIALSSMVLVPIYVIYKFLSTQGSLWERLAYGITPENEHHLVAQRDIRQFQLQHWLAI
Experiment [2] has as its target T2, Sodium-dependent dopamine transporter (Homo sapiens, UniProt Q01959). The experiment is described as follows: Enhancing of [3H]WIN35,428 binding to recombinant human DAT expressed in HEK293 cell membranes at 10 uM pre-incubated for 10 mins before radioligand addition and measured 90 mins after radioligand addition by micro beta scintillation counting analysis relative to control.

The target of experiment [3] is T1, Sodium-dependent noradrenaline transporter. The experiment is described as follows: Enhancing of [125I]RTI-55 binding to recombinant human NET expressed in HEK293 cell membranes preincubated for 10 mins followed by radioligand addition measured after 90 mins by micro beta scintillation counting analysis. Details: concentration or dose not given beside the values.

Experiment [4] addresses T2, Sodium-dependent dopamine transporter. The experiment is described as follows: Inhibition of [3H]WIN35,428 binding to recombinant human DAT expressed in HEK293 cell membranes at 10 uM pre-incubated for 10 mins before radioligand addition and measured 90 mins after radioligand addition by micro beta scintillation counting analysis relative to control.
Experiment [5] has as its target T3, Alpha-1A adrenergic receptor (Homo sapiens, UniProt P35348).
T3 sequence (P35348 whole entry): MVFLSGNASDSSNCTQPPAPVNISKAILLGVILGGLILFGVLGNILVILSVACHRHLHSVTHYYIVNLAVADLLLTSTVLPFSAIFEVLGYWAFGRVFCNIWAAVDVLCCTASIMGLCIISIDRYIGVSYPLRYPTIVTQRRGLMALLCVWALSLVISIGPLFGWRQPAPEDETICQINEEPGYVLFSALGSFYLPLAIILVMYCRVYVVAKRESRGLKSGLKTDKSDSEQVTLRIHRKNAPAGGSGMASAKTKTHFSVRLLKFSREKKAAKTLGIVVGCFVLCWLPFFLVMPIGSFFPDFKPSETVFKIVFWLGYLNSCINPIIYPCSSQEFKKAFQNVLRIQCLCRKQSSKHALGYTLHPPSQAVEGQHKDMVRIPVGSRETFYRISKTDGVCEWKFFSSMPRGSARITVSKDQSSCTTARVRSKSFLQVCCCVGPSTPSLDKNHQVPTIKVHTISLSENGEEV
The experiment in a line: Displacement of [3H]Prazosin from human adrenergic alpha1A receptor. A general note: Displacement assays read how much labelled ligand stays bound in the presence of the test substance.

For experiment [6], the target named is T4, 5-hydroxytryptamine receptor 2C (Homo sapiens, UniProt P28335).
T4 sequence (P28335 whole entry): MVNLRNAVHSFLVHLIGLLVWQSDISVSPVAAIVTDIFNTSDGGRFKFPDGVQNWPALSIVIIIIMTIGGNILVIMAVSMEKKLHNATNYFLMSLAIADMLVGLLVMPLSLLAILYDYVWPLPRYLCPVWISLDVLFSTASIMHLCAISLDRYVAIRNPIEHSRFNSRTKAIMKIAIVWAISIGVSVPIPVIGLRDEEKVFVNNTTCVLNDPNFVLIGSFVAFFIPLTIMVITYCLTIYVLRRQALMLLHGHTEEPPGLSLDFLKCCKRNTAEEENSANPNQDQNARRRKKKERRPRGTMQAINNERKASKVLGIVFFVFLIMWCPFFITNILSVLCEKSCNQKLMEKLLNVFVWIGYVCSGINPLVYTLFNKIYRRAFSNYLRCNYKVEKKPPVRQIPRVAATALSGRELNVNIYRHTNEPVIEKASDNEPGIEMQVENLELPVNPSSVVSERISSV
The experiment is described as follows: Displacement of [3H]Mesulergine from human 5-HT2C receptor.

The target in experiment [7] is Sodium-dependent serotonin transporter (Homo sapiens, UniProt P31645). The experiment is described as follows: Enhancing of [125I]RTI-55 binding to recombinant human SERT expressed in HEK293 cell membranes preincubated for 10 mins followed by radioligand addition measured after 90 mins by micro beta scintillation counting analysis.
Experiment [8] addresses T5, Adenosine receptor A3 (Homo sapiens, UniProt P0DMS8).
T5 sequence (P0DMS8 whole entry): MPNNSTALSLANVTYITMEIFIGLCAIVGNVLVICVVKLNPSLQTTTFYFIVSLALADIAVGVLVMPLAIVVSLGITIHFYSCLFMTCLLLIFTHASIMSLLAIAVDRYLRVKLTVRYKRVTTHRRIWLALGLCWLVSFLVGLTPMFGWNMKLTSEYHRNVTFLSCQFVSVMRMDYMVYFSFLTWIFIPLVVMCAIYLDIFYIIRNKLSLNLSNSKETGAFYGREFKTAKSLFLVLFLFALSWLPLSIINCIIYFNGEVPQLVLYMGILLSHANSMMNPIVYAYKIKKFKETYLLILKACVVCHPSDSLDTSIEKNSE
The experiment is described as follows: Displacement of [125I]N6-(4-amino-3-iodobenzyl)adenosine-5'-N-methyluronamide from human A3AR expressed in HEK293T cells pre-incubated for 10 mins before radioligand addition and measured 90 mins after radioligand addition by micro beta scintillation counting analysis relative to control. The format is cell-based, HEK-293T.

Experiment [9] deals with T6, Adenosine receptor A3 (Mus musculus, UniProt Q61618).
T6 sequence (Q61618 whole entry): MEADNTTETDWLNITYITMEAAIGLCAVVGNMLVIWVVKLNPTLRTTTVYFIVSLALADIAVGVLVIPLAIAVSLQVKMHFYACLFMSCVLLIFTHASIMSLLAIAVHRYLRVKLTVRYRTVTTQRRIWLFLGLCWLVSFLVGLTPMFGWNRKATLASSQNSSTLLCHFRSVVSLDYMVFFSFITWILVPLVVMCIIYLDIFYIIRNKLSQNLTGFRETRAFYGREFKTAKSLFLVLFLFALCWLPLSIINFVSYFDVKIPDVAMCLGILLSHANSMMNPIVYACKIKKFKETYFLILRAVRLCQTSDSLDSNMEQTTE
The experiment is described as follows: Displacement of [125I]N6-(4-amino-3-iodobenzyl)adenosine-5'-N-methyluronamide from mouse A3AR expressed in HEK293T cells pre-incubated for 10 mins before radioligand addition and measured 90 mins after radioligand addition by micro beta scintillation counting analysis relative to control. Type of experiment: cell-based.

The target in experiment [10] is T2, Sodium-dependent dopamine transporter. The experiment in a line: Enhancing of [125I]RTI-55 binding to recombinant human DAT expressed in HEK293 cell membranes preincubated for 10 mins followed by radioligand addition measured after 90 mins by micro beta scintillation counting analysis. Details: concentration or dose not given beside the values. In a few lines: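 Membranes of HEK-293 cells stably expressing hDAT, hNET or hSERT. […] Compound preincubated 10 min at room temperature, then [125I]23 (40-80 pM final) or [3H]26 (1-3 nM for DAT and NET, 10-13 nM for SERT) added. Incubated 90 min at room temperature in the dark, then filtered. EC50 or Ki; mean ± SEM.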

Activity calls are given as the source filed them. The calls are words filed in the database; no cut-off is given here.

T2 sequence (Q01959 whole entry): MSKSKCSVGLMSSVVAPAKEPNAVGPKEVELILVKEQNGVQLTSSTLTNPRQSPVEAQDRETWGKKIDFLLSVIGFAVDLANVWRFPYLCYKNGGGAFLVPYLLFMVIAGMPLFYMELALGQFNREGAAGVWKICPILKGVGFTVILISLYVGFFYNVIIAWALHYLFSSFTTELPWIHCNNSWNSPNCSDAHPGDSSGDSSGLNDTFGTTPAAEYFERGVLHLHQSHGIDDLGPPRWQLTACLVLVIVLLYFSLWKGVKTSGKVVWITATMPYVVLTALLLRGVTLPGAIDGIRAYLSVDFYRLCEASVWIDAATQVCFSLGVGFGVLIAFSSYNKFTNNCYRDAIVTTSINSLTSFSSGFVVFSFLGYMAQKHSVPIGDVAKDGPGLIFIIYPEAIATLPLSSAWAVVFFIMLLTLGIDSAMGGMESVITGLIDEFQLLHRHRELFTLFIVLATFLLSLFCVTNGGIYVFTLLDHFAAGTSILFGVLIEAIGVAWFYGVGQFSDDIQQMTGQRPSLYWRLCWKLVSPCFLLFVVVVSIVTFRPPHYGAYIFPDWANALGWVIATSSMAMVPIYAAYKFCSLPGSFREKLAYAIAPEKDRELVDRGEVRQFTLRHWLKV

Consider `CNc1nc(C#Cc2ccc(Cl)s2)nc2c1ncn2[C@@H]1O[C@H](C(=O)OC)[C@@H](O)[C@H]1O`, for which the outcome in [1] and in [7] was inactive. Also, the Activity in experiment [2] was 220%; in experiment [3], 227%; in experiment [10] it was 312%. For the same compound, the concentration for a half-maximal effect (EC50) in [3] (read-out: EC50) is 1520 nM; in [7] (read-out: EC50) it was more than 10000 nM; in [10] (read-out: EC50), 127 nM. Further, the inhibition entry in experiment [4] is “inactive”. For the same compound, the inhibitory constant (Ki) in experiment [5] was more than 10000 nM; in experiment [6] it was 3240 nM; at Adenosine receptor A3 [8], 11.5 nM; on Adenosine receptor A3 [9], 34 nM.
